In all, about 220,000 compounds went through this assay and about 630 (0.29%) were called active.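 Rule for the calls: active = activation above its plate's cutoff, the mean activation of the plate's test wells plus 3 SD (cut at about 12% in these data); inactive = the rest.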 Only a selection was taken, and actives are over-represented in it overall.
target: Mucolipin-3 (Homo sapiens) (UniProt Q8TDD5); assay: activators of mucolipin-3 cation channel – cell-based, HEK293 TRPML3-YFP, Fluo-8 calcium fluorescence, 3 µM, primary screen (AID 1448); details: at 3 µM, active compounds read high, 100% = the carbachol control signal;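 note: 0% = DMSO only wells and 100% = carbachol wells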
Sequence (Q8TDD5 whole entry, looked up): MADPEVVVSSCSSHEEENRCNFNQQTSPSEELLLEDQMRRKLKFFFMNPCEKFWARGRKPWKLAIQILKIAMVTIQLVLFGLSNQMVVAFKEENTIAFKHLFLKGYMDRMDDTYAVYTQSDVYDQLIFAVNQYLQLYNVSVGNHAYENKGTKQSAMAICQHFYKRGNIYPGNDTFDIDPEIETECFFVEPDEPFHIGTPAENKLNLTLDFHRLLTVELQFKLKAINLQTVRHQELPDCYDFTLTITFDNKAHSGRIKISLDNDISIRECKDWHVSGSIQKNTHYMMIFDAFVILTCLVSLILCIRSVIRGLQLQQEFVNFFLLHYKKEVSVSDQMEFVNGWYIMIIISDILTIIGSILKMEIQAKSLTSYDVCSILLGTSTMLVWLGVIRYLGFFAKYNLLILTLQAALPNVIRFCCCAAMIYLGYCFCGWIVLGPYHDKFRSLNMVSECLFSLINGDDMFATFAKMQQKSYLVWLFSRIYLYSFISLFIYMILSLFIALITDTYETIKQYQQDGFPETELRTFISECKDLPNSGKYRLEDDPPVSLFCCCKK
How it was run: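 Material: HEK293 cells stably carrying human TRPML3-YFP; compound dosing: single dose, 3 µM final nominal compound, 0.3% DMSO final; incubation: 1-h 37 °C dye load, 5-s basal, 120-s post-compound reads; technique: Fluo-8 intracellular calcium fluorescence, excitation 470-495 nm, emission 515-575 nm; read-out basis: percent activation from peak-to-basal fluorescence ratio, scaled between DMSO and carbachol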

activation, inactive:
COc1ccc(OC)c(NC(=S)N2CCc3ccccc3C2)c1 -0.32%, CCOc1ccc(Br)cc1S(=O)(=O)Nc1ccc(C(=O)OC(C)C(=O)N(C)c2ccccc2)cc1 (stereo unspecified) 0.82%, Cc1nn(CC(=O)Nc2ccc3c(c2)OCO3)c(C)c1[N+](=O)[O-] -0.67%, CN(C)CCNC(CC(=O)Nc1ccc(Cl)c(Cl)c1)C(=O)O (stereo unspecified) -0.13%, Cc1ccc(O)c(NC(=O)COc2cc(C)ccc2C)c1 0.83%, CCC(C(=O)Nc1ccc2c(c1)OCCO2)c1ccccc1 (stereo unspecified) -0.06%, Cn1cccc1/C=N/NC(=O)c1ccc(OC(F)(F)C(F)F)cc1 0.29%, Cc1nonc1C1CCCN1Cc1nc(-c2ccc(F)cc2F)oc1C (stereo unspecified) 0.58%, O=C(CCc1ccccc1)Nc1ncc([N+](=O)[O-])s1 8.03%, Cc1nc(COc2cccc(Cl)c2)sc1C(=O)/C=C/N(C)C -0.16%, Cc1ccc(CN(C)CC(=O)Nc2cccc([N+](=O)[O-])c2)o1 -0.52%, Cc1cs/c(=N\N=C\c2ccc(O)cc2)n1Cc1ccco1 -0.12%, N#C/C(=C/c1ccc(-c2ccccc2[N+](=O)[O-])o1)C(=O)NCCN1CCCCC1 -0.32%, O=C(CSc1nnc(-c2ccccc2)o1)N1CCOCC1 0.92%, O=C(COC(=O)c1c2c(nc3ccccc13)/C(=C\c1cccs1)CCC2)Nc1ccccc1Cl 0.46%, COc1cc(OC)cc(/C(N)=N/O)c1 0.62%, COc1ccc(C(=O)N/N=c2\oc3ccccc3cc2C(N)=O)cc1 0.85%, COc1ccccc1Cn1c(C)nnc1-c1cnn(C)c1N -0.66%, Cc1nnc(N/N=C/C2CC=CCC2)[nH]c1=O (stereo unspecified) 1.13%, CC(C)c1c(O)nc(SCCOc2ccc(Cl)cc2)[nH]c1=O 0.56%, COc1ccc(OCCCn2cccc2/C=C2/C(=N)N3OC(C)=CC3=NC2=O)cc1 1.97%, CC1CCCC(NC(=O)COC(=O)[C@@H]2CC(O)CN2S(=O)(=O)c2ccc3c(c2)OCCO3)C1C (stereo partly specified) 0.86%, O=C(CSc1nnc2ccc(-c3ccncc3)nn12)N1CCCCC1 -0.71%, COC(=O)C1=C(C)N(c2ccc(Br)cc2)C(=O)/C1=C\c1ccco1 0.24%, Cc1[nH]c2c(C(=O)N3CCCC(CCC(=O)NCc4ccccc4F)C3)cccc2c1C (stereo unspecified) -0.04%, O=C(COC(=O)CC1CC2CCC1C2)NC(=O)NC1CCCC1 (stereo unspecified) 0%

activation, active:
NC(=O)c1ccc(NC(=O)COC(=O)c2c3c(nc4ccccc24)/C(=C\c2ccc4c(c2)OCO4)CCC3)cc1 29.2%, COc1ccccc1N(CC(=O)N1CCCCC1)S(=O)(=O)c1ccccc1 162%, NS(=O)(=O)c1ccc(NC(=O)COC(=O)c2c3c(nc4ccccc24)/C(=C\c2ccc4c(c2)OCO4)CCC3)cc1 24%, N#C/C(=C/c1ccc(N2CCCCC2)o1)C(=O)NCCc1c[nH]c2ccccc12 15.6%, CCC(C(=O)Nc1ccc(C(C)C)cc1)c1ccccc1 (stereo unspecified) 15.7%

Source: PubChem BioAssay AID1448 (The Scripps Research Institute Molecular Screening Center, 2008)
